What was measured:
[1] = molecular target: T1, Protein kinase C zeta type (Homo sapiens, UniProt Q05513); assay: Inhibition of atypical PKCzeta in HEK293 cells assessed as TNF-induced NFkappaB activation incubated for 3 hrs prior to TNF induction measured after 5 hrs by bright-glo luciferase reporter gene assay; assay type: cell-based
T1 sequence (Q05513 whole entry): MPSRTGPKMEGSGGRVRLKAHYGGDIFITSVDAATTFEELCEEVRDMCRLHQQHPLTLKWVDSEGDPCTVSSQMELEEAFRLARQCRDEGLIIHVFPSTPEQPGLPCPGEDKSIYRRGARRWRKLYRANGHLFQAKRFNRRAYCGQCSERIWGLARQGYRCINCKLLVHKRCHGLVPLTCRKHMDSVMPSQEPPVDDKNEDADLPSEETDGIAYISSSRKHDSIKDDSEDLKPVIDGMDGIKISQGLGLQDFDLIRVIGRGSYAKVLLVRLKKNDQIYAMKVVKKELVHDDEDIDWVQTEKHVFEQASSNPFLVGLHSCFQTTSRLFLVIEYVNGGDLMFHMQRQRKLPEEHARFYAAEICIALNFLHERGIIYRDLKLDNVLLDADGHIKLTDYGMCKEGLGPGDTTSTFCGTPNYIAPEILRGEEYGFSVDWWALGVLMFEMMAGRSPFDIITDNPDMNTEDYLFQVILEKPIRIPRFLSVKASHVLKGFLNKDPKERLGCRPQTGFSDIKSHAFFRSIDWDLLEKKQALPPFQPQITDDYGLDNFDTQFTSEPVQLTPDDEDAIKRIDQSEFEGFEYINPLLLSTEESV

[2] = Inhibition of atypical PKCzeta in bovine retinal endothelial cells assessed as TNFalpha/VEGF-induced endothelial permeability preincubated for 30 mins followed by TNFalpha induction for 1 hr and VEGF induction for 30 mins measured every 30 mins for 4 hrs by Transwell assay; assay type: cell-based; details: Bos taurus, Endothelial cell
Method in brief: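 Retinal endothelial monolayers were given a 5-point compound dose-response, then VEGF/TNF was added for 1.5 h. Flux of 70kDa RITC-dextran across the monolayer was the read-out. Data are the mean of at least n≥8, repeated in independent experiments. EC50 was derived from a variable-slope dose-response fit.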

[3] = molecular target: Voltage-gated inwardly rectifying potassium channel KCNH2 (Homo sapiens, UniProt Q12809); assay: Inhibition of human ERG
Chain of Voltage-gated inwardly rectifying potassium channel KCNH2 (Q12809 whole entry): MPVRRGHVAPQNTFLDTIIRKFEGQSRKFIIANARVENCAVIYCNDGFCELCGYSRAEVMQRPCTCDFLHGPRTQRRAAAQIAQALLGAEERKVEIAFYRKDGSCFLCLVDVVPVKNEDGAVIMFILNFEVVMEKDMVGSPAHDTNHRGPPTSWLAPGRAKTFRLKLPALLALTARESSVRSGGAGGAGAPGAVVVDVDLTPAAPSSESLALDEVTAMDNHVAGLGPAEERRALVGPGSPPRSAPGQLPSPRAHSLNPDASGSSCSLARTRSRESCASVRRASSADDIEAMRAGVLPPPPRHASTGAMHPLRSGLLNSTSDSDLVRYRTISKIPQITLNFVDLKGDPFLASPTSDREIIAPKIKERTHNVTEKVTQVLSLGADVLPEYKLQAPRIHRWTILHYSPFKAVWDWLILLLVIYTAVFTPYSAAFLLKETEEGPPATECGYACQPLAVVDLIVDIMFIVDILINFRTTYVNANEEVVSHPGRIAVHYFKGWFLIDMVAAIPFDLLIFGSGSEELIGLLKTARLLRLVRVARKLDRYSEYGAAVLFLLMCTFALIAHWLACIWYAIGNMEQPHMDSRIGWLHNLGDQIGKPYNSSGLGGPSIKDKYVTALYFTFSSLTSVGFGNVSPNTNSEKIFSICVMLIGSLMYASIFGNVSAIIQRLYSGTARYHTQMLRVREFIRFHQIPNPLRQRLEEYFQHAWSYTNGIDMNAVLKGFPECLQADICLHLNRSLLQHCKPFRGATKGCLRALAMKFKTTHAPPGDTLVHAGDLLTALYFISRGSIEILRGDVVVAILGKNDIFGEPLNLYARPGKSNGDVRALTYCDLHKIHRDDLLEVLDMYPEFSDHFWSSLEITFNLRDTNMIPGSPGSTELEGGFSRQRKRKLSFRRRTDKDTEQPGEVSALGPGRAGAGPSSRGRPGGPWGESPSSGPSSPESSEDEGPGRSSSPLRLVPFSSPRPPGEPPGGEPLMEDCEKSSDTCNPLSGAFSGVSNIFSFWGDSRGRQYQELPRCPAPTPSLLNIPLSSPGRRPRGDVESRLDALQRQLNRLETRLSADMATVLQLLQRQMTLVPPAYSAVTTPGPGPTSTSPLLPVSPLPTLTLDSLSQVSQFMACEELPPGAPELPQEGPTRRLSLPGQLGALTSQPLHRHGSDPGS

[4] = molecular target: T1, Protein kinase C zeta type; assay: Inhibition of atypical PKCzeta (unknown origin) using CREBtide as substrate incubated for 1 hr measured every 2.5 mins by ADP Quest assay
[5] = molecular target: T2, Protein kinase C iota type (Homo sapiens, UniProt P41743); assay: Inhibition of atypical PKCiota (unknown origin) using CREBtide as substrate incubated for 1 hr measured every 2.5 mins by ADP Quest assay
T2 sequence (P41743 whole entry): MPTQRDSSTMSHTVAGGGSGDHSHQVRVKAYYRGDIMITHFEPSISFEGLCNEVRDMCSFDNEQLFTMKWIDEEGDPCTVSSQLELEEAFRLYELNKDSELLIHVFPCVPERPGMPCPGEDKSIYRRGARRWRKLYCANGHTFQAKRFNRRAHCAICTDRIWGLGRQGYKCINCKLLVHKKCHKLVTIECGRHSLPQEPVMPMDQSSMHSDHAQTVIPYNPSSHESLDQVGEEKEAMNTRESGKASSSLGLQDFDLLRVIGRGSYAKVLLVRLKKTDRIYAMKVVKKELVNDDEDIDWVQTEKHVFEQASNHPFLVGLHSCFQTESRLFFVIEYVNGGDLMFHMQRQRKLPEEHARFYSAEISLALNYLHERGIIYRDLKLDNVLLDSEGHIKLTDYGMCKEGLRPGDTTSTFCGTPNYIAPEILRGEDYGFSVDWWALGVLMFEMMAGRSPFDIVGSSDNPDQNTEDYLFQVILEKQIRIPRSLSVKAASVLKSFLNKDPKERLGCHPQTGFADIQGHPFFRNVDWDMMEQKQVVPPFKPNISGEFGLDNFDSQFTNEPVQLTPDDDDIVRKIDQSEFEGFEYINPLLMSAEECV

Row | Compound | EC50 [1] [nM] | EC50 [2] [nM] | IC50 [3] [nM] | IC50 [4] [nM] | IC50 [5] [nM]
1 | O=C(c1ccc(Nc2nccc(-c3cc4ccccc4s3)n2)cc1)N1CCC(N2CCCC2)CC1 | 3 | 1 |  |  | 
2 | COc1ccc(-c2csc(N)c2C(=O)OC(C)C)cc1OC |  |  | > 10000 |  | 
3 | COc1ccc(-c2csc(N)c2C(=O)OCc2ccccc2)cc1OC | 2 |  |  | 6000 | 
4 | COc1cccc(COC(=O)c2c(-c3ccc(OC)c(OC)c3)csc2N)c1 | 1 | > 100 | 1000 |  | 900
5 | CCOC(=O)c1c(-c2ccc(N)cc2)csc1N | 1 | 270 |  | 2000 | 
6 | CCOC(=O)c1c(-c2ccc(N(C)C)cc2)csc1N |  | 280 | > 10000 |  | 900
7 | CCOC(=O)c1c(-c2ccc3c(c2)OCO3)csc1N | 2 | 20 |  | 2000 | 2000
8 | CCOC(=O)c1c(-c2ccc(OC)cc2F)csc1N | 10 |  |  | 4000 | 
